Measurements: paper PMC6416488 (Protein and Peptide Letters, 2019)

Assays:
[1] = extremely safe even at very high doses; cited from earlier work
[2] = target: T1, modified (acetylated) β-lg (Bos taurus, UniProt P02754); assay: Intrinsic fluorescence quenching, binding constant and thermodynamics; set-up: species or system Bovine; conditions: modified B-LG
T1 sequence (P02754 17-178): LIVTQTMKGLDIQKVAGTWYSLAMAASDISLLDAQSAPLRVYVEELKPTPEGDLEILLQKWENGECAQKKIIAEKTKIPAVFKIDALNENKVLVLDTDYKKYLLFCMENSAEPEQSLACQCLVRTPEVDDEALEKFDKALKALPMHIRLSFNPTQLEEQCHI
How it was run: (§1)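 Proteins were acetylated at 10% w/v in water, 30 °C, pH 7.5–8.5, with acetic anhydride 0.5 g/g protein added over 30–90 min. They were dialysed 24 h against 20 mM phosphate pH 7.0, and lysine modification was checked by TNBS. β-lg was purified from cow milk (>97% by SDS-PAGE). Protein (1 μM) was mixed 1 min with test compound (0–2 μM). Intrinsic fluorescence was read at ex 290, em 310–700 nm. Kb and n came from a double-log Stern–Volmer plot, ΔH°/ΔS° from van't Hoff, and ΔG° from Gibbs.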

SKNMC cells = assay: MTT assay, in vitro anti-cancer activity; format: cell-based, human; conditions: 44 µM, 24 h
How it was run: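 SKNMC cells were grown in DMEM with 10% FBS and 1% penicillin–streptomycin at 37 °C, 5% CO2, 95% humidity. They were seeded at 20,000/well and pre-incubated 24 h. Medium was replaced with protein-free DMEM, and test compound in DMSO (0–50 μM), alone or protein-complexed, was added for 24 h. MTT (0.5 mg/mL) was added for 4 h, formazan was dissolved in DMSO, and A570 was read. Viability is relative to untreated cells; three separate experiments.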

native (unmodified) β-lg = target: T2, native (unmodified) β-lg (Bos taurus, UniProt P02754); assay: Intrinsic fluorescence quenching, binding constant and thermodynamics; set-up: species or system Bovine; conditions: unmodified B-LG
T2 sequence (P02754 17-178): T1 sequence (P02754 17-178)
How it was run: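 Unmodified protein was used; β-lg was purified from fresh cow milk (>97% by SDS-PAGE). Protein (1 μM) in 20 mM sodium phosphate pH 7.0 was co-incubated 1 min with test compound (0–2 μM). Quenching was read at excitation 290 nm, emission 310–700 nm, slits 5/10 nm. Kb and n came from a modified Stern–Volmer double-log plot, ΔH° and ΔS° from the van't Hoff ln Kb vs 1/T slope and intercept, and ΔG° from the Gibbs equation. Data points are means of three determinations.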

[3] = ref 3b; cited from earlier work
[4] = Solvent- and light-mediated curcumin degradation; format: physicochemical; conditions: absolute ethanol, 10 μM curcumin, absorbance 420 nm
How it was run: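 Test compound: 5 mM methanol stock diluted to 10 μM in absolute ethanol. Samples were held at room temperature either in darkness or under a 100 W lamp. Absorbance maximum at 420 nm was recorded at intervals within 30 min. Degradation rate was taken from the initial slope of a best-fit line.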

PC12 cells = assay: Intracellular ROS; format: cell-based, rat; conditions: 1 μM curcumin pretreatment 6 h, H2O2 125 μM 16 h, DCFH-DA
How it was run: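 PC12 cells were seeded at 20,000/well and pre-incubated 24 h, then switched to protein-free DMEM. They were pretreated 6 h with 1 μM test compound or its protein complex, then exposed to freshly prepared H2O2 (125 μM) for 16 h. DCFH-DA (10 μM) was added for 45 min at 37 °C. Cells were washed twice in PBS, and DCF fluorescence (ex 480/488, em 540/525 nm) was read by microplate reader. Controls were DMSO-treated cells. Results are mean ± S.E.M. of three experiments.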

[5] = target: modified (acetylated) BSA (Bos taurus, UniProt P02769); assay: Intrinsic fluorescence quenching, binding constant and thermodynamics; set-up: species or system Bovine; conditions: modified albumin
How it was run: as §1

[6] = physiological pH; cited from earlier work
native (unmodified) BSA = native (unmodified) BSA (Bos taurus, UniProt P02769); assay: Intrinsic fluorescence quenching, binding constant and thermodynamics; set-up: species or system Bovine; conditions: unmodified albumin
[7] = phase I trial, oral administration of 3.6 g/day; cited from earlier work
[8] = without and in the presence of β-lg; ref 10d; cited from earlier work
[9] = Effect of temperature on hydrolytic stability of curcumin; format: physicochemical; conditions: 80°C, 10 μM curcumin, 20 mM sodium phosphate buffer pH 7.0, 60 min, darkness
How it was run: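 Test compound: 1 mM methanol stock diluted to 10 μM in 20 mM sodium phosphate buffer pH 7.0. Kept in darkness at 4, 25, 37 or 80 °C for up to 60 min and sampled at set intervals. Fluorescence spectra were taken at excitation 420 nm, emission 440–700 nm, with slits 10/20. Maximum emission was followed over time, and the decomposition rate was taken from the initial slope of a linear fit.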

Sequence of modified (acetylated) BSA (P02769 25-607): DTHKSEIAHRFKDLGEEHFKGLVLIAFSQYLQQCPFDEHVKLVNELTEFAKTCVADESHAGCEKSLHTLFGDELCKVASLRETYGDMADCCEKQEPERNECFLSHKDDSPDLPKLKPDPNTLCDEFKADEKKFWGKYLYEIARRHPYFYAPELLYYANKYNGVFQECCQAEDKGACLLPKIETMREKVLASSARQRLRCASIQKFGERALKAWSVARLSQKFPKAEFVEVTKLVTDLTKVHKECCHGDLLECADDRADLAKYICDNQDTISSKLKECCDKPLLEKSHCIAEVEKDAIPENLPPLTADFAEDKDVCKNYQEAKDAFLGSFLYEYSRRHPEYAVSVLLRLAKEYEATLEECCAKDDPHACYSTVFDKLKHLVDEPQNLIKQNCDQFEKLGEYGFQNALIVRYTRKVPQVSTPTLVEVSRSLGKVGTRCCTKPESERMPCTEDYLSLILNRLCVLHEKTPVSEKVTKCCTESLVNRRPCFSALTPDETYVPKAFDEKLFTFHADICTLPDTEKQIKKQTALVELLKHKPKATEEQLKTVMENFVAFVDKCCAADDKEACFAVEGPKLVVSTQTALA
Sequence of native (unmodified) BSA (P02769 25-607): as above

Substance: 1,7-bis(4-hydroxy-3-methoxyphenyl)-1,6- heptadiene-3,5-dione [curcumin]
- safe dose [1]: 8 to 12 g/day
- ΔG° ([2]; 310 K (per Table S1)): -9.6836 ± 0.387 kcal/mol
- N (number of curcumin binding sites) ([2]; Table 1): 1.347±0.042
- ΔH° ([2]; van't Hoff, 277-310 K): 2.227 ± 0.0225 kcal/mol
- ΔS° ([2]; van't Hoff, 277-310 K): 0.161±0.006 J mol^-1·K^-1
- cell viability (SKNMC cells): 88%
- ΔG° (native (unmodified) β-lg; 310 K (per Table S1)): -7.0335 ± 0.4218 kcal/mol
- N (number of curcumin binding sites) (native (unmodified) β-lg; Table 1): 1.145±0.034
- ΔH° (native (unmodified) β-lg; van't Hoff, 277-310 K): -6.4892 ± 0.195 kcal/mol
- ΔS° (native (unmodified) β-lg; van't Hoff, 277-310 K): 0.007±0.001 J mol^-1·K^-1
- solubility in water [3]: about 11 ng/mL
- degradation in non-aqueous solvent [4]: did not degrade
- effect on H2O2-induced intracellular ROS levels (PC12 cells): significantly reduced
- ΔG° ([5]; 310 K (per Table S1)): -4.6953 ± 0.141 kcal/mol
- N (number of curcumin binding sites) ([5]; Table 1): 0.975±0.015
- ΔH° ([5]; van't Hoff, 277-310 K): -8.1783 ± 0.163 kcal/mol
- ΔS° ([5]; van't Hoff, 277-310 K): -0.047±0.001 J mol^-1·K^-1
- time to molecular fragmentation and degradation by hydrolysis [6]: ≤ 30 min
- ΔG° (native (unmodified) BSA; 310 K (per Table S1)): -9.1702 ± 0.2751 kcal/mol
- N (number of curcumin binding sites) (native (unmodified) BSA; Table 1): 1.249±0.02
- ΔH° (native (unmodified) BSA; van't Hoff, 277-310 K): 6.4971 ± 0.195 kcal/mol
- ΔS° (native (unmodified) BSA; van't Hoff, 277-310 K): 0.212±0.002 J mol^-1·K^-1
- concentration of curcumin in plasma [7]: 11.1 nM
- concentration of curcumin in target tissues [7]: 1300 nM
- curcumin half-life [8]: 30.8 min
- initial curcumin population remained intact [9]: more than 40%
